System: HEK-293T
Test: Multiplex assay against HEK293T;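 for Population Tubulin-Different-Phenotype (%): share of the cells with healthy nuclei that show this phenotype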
Format: toxicity, cell-based
Conditions: human
Outline: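 Live cells were stained at seeding with Hoechst33342, BioTracker Green Microtubule Cytoskeleton Dye, MitoTracker Red and Annexin V Alexa Fluor 680, then imaged on a CQ1 microscope at 37°C and 5% CO2 after compound addition. CellPathfinder machine-learning gating split cells into Hoechst high-intensity objects or normal cells. Normal cells were split into healthy, pyknosed or fragmented nuclei, and pyknosed cells into mitotic or apoptotic. Tubulin, mitochondrial-mass and membrane-permeability phenotypes are per cents of healthy-nucleus cells.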

[1] = 12 h, 1 µM, compound concentration 1 uM, replicate 1
[2] = 12 h, 1 µM, compound concentration 1 uM, replicate 2
[3] = 12 h, 10 µM, compound concentration 10 uM, replicate 1
[4] = 12 h, 10 µM, compound concentration 10 uM, replicate 2
[5] = 24 h, 1 µM, compound concentration 1 uM, replicate 1
[6] = 24 h, 1 µM, compound concentration 1 uM, replicate 2
[7] = 24 h, 10 µM, compound concentration 10 uM, replicate 1
[8] = 24 h, 10 µM, compound concentration 10 uM, replicate 2

`COc1cc2c(Nc3ccc(NC(=O)c4ccccc4)cc3)ncnc2cc1OCCCN1CCOCC1` was tested, and the “Population Apoptotic (%)” value [1] was 25%, the “Population Fragmented Nuclei (%)” value [1] was 13% and the “Population Healthy Nuclei (%)” value [1] was 42%. For the same molecule, the “Population Hoechst High Intensity Objects (%)” value [1] was 18%, the “Population Membrane Permeable-Phenotype (%)” value [1] was 29% and the “Population Mitochondria Different-Phenotype (%)” value [1] was 17%. For the same molecule, the “Population Mitotic Cells (%)” value [1] was 74%, the “Population Normal (%)” value [1] was 81% and the “Population Pyknosed Nuclei (%)” value [1] was 43%. The “Population Tubulin-Different-Phenotype (%)” value [1] was 81%, the “Total Cell Count” value [1] was 532 and the “Population Apoptotic (%)” value [2] was 26%. The “Population Fragmented Nuclei (%)” value [2] was 3%, the “Population Healthy Nuclei (%)” value [2] was 84% and the “Population Hoechst High Intensity Objects (%)” value [2] was 6%. For the same molecule, the “Population Membrane Permeable-Phenotype (%)” value [2] was 15%, the “Population Mitochondria Different-Phenotype (%)” value [2] was 39% and the “Population Mitotic Cells (%)” value [2] was 73%. For the same molecule, the “Population Normal (%)” value [2] was 93%, the “Population Pyknosed Nuclei (%)” value [2] was 12% and the “Population Tubulin-Different-Phenotype (%)” value [2] was 96%. For the same molecule, the “Total Cell Count” value [2] was 927, the “Population Apoptotic (%)” value [3] was 17% and the “Population Fragmented Nuclei (%)” value [3] was 17%. The “Population Healthy Nuclei (%)” value [3] was 59%, the “Population Hoechst High Intensity Objects (%)” value [3] was 11% and the “Population Membrane Permeable-Phenotype (%)” value [3] was 3%. The “Population Mitochondria Different-Phenotype (%)” value [3] was 9%, the “Population Mitotic Cells (%)” value [3] was 82% and the “Population Normal (%)” value [3] was 88%. The “Population Pyknosed Nuclei (%)” value [3] was 22%, the “Population Tubulin-Different-Phenotype (%)” value [3] was 9% and the “Total Cell Count” value [3] was 626. For the same molecule, the “Population Apoptotic (%)” value [4] was 6%, the “Population Fragmented Nuclei (%)” value [4] was 3% and the “Population Healthy Nuclei (%)” value [4] was 89%. The “Population Hoechst High Intensity Objects (%)” value [4] was 2%, the “Population Membrane Permeable-Phenotype (%)” value [4] was 2% and the “Population Mitochondria Different-Phenotype (%)” value [4] was 12%. The “Population Mitotic Cells (%)” value [4] was 93%, the “Population Normal (%)” value [4] was 97% and the “Population Pyknosed Nuclei (%)” value [4] was 6%. For the same molecule, the “Population Tubulin-Different-Phenotype (%)” value [4] was 13%, the “Total Cell Count” value [4] was 1320 and the “Population Apoptotic (%)” value [5] was 29%. For the same molecule, the “Population Fragmented Nuclei (%)” value [5] was 14%, the “Population Healthy Nuclei (%)” value [5] was 58% and the “Population Hoechst High Intensity Objects (%)” value [5] was 21%. For the same molecule, the “Population Membrane Permeable-Phenotype (%)” value [5] was 20%, the “Population Mitochondria Different-Phenotype (%)” value [5] was 22% and the “Population Mitotic Cells (%)” value [5] was 70%. The “Population Normal (%)” value [5] was 78%, the “Population Pyknosed Nuclei (%)” value [5] was 26% and the “Population Tubulin-Different-Phenotype (%)” value [5] was 89%. For the same molecule, the “Total Cell Count” value [5] was 523, the “Population Apoptotic (%)” value [6] was 2% and the “Population Fragmented Nuclei (%)” value [6] was 5%. For the same molecule, the “Population Healthy Nuclei (%)” value [6] was 87%, the “Population Hoechst High Intensity Objects (%)” value [6] was 6% and the “Population Membrane Permeable-Phenotype (%)” value [6] was 22%. The “Population Mitochondria Different-Phenotype (%)” value [6] was 25%, the “Population Mitotic Cells (%)” value [6] was 97% and the “Population Normal (%)” value [6] was 93%. The “Population Pyknosed Nuclei (%)” value [6] was 7%, the “Population Tubulin-Different-Phenotype (%)” value [6] was 97% and the “Total Cell Count” value [6] was 1034. For the same molecule, the “Population Apoptotic (%)” value [7] was 9%, the “Population Fragmented Nuclei (%)” value [7] was 12% and the “Population Healthy Nuclei (%)” value [7] was 75%. The “Population Hoechst High Intensity Objects (%)” value [7] was 9%, the “Population Membrane Permeable-Phenotype (%)” value [7] was 11% and the “Population Mitochondria Different-Phenotype (%)” value [7] was 5%. The “Population Mitotic Cells (%)” value [7] was 90%, the “Population Normal (%)” value [7] was 90% and the “Population Pyknosed Nuclei (%)” value [7] was 11%. The “Population Tubulin-Different-Phenotype (%)” value [7] was 13%, the “Total Cell Count” value [7] was 622 and the “Population Apoptotic (%)” value [8] was 4%. For the same molecule, the “Population Fragmented Nuclei (%)” value [8] was 14%, the “Population Healthy Nuclei (%)” value [8] was 79% and the “Population Hoechst High Intensity Objects (%)” value [8] was 4%. For the same molecule, the “Population Membrane Permeable-Phenotype (%)” value [8] was 5%, the “Population Mitochondria Different-Phenotype (%)” value [8] was 3% and the “Population Mitotic Cells (%)” value [8] was 95%. The “Population Normal (%)” value [8] was 95%, the “Population Pyknosed Nuclei (%)” value [8] was 5% and the “Population Tubulin-Different-Phenotype (%)” value [8] was 15%. The “Total Cell Count” value [8] was 1748.

From ChEMBL document CHEMBL4689842, “EUbOPEN Chemogenomics Library wave 1” (2021)
